Measurements as given in ChEMBL document CHEMBL1138496, “Synthesis and evaluation of a novel indoledione class of long chain fatty acid elongase 6 (ELOVL6) inhibitors” (J Med Chem, 2009).

What was measured:
[1] = biological target: T1, Very long chain fatty acid elongase 3 (Homo sapiens, UniProt Q9HB03); assay: Inhibition of human ELOVL3 expressed in african green monkey COS7 cells assessed as stearoyl-CoA elongation; type: cell-based, COS-7
T1 sequence (Q9HB03 whole entry): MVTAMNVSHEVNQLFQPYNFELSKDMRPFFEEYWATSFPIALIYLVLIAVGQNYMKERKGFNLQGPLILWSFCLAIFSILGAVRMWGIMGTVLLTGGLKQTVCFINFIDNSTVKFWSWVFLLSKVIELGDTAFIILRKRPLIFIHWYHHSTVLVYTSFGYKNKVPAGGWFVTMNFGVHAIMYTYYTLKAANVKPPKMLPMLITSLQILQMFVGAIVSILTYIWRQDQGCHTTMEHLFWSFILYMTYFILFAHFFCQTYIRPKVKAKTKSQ
How it was run: (§1)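 IC50 against each ELOVL subtype, each with its own fatty acyl-CoA substrate. Human ELOVL6 used palmitoyl-CoA elongation. Radioactive ELOVL6 products were detected with recombinant histidine-tagged ACBP as a probe. Values are mean ± SE, n ≥ 3.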

[2] = biological target: T2, Very long chain fatty acid elongase 6 (Homo sapiens, UniProt Q9H5J4); assay: Inhibition of human ELOVL6 expressed in african green monkey COS7 cells assessed as palmitoyl-CoA elongation; type: cell-based, COS-7; how it was run: as §1
T2 sequence (Q9H5J4 whole entry): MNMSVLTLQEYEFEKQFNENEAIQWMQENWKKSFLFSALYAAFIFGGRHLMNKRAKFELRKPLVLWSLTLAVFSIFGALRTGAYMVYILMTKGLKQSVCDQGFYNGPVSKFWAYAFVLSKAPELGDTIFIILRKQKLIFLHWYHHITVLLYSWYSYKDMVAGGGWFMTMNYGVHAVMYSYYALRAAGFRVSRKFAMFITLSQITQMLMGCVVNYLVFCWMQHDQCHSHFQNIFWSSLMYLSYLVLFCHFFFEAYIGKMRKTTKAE

[3] = Drug level in mouse liver at 10 mg/kg, po after 2 hrs; type: ADME, organism-based; design: dose 10 mg/kg, route oral; conditions: read-out: Drug uptake
[4] = biological target: T3, Very long chain fatty acid elongase 2 (Homo sapiens, UniProt Q9NXB9); assay: Inhibition of human ELOVL2 expressed in african green monkey COS7 cells; type: cell-based, COS-7; how it was run: as §1
T3 sequence (Q9NXB9 whole entry): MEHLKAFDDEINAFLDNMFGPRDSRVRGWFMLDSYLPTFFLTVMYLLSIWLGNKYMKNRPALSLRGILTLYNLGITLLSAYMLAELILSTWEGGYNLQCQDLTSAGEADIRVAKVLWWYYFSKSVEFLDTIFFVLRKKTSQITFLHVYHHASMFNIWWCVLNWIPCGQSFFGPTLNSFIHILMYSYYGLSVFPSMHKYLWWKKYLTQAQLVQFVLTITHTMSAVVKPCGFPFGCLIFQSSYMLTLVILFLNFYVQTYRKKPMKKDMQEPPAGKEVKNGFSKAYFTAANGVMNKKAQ

[5] = biological target: T4, Very long chain fatty acid elongase 5 (Homo sapiens, UniProt Q9NYP7); assay: Inhibition of human ELOVL5 expressed in african green monkey COS7 cells; type: cell-based, COS-7; how it was run: as §1
T4 sequence (Q9NYP7 whole entry): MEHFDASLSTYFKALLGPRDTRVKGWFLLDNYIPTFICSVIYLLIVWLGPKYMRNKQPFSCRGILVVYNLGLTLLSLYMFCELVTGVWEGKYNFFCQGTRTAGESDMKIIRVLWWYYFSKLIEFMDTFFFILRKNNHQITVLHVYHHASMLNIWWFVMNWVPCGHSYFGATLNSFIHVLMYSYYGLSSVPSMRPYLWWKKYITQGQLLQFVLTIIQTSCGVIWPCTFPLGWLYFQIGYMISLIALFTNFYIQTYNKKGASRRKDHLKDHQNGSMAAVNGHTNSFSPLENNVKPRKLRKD

[6] = biological target: T5, Very long chain fatty acid elongase 3 (Mus musculus, UniProt O35949); assay: Inhibition of mouse ELOVL3 expressed in african green monkey COS7 cells; type: cell-based, COS-7; how it was run: as §1
T5 sequence (O35949 whole entry): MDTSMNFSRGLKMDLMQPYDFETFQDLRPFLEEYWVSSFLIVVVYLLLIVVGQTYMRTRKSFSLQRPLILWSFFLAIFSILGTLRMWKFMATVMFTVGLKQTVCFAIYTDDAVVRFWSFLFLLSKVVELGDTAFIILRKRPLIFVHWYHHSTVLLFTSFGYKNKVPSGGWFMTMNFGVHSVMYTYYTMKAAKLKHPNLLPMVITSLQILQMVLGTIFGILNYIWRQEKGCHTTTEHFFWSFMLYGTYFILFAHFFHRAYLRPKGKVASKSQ

[7] = Plasma concentration in mouse at 1 mg/kg, po after 24 hrs; type: ADME, organism-based; design: dose 1 mg/kg, route oral
How it was run: (§2)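 Compound was given orally at 1 mg/kg to mice. Plasma levels were sampled at 2, 4, 8 and 24 h. Values are the mean of n = 3 animals.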

[8] = biological target: T6, Very long chain fatty acid elongase 6 (Mus musculus, UniProt Q920L5); assay: Inhibition of mouse ELOVL6 expressed in african green monkey COS7 cells; type: cell-based, COS-7; how it was run: as §1
T6 sequence (Q920L5 whole entry): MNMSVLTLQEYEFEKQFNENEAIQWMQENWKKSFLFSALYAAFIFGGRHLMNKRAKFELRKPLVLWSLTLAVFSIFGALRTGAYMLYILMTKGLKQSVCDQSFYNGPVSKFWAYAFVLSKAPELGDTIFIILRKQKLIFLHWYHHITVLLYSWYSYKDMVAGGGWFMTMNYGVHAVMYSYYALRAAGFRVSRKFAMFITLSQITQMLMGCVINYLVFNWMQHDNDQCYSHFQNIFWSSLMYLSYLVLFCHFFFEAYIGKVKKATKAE

[9] = biological target: T7, Very long chain fatty acid elongase 1 (Homo sapiens, UniProt Q9BW60); assay: Inhibition of human ELOVL1 expressed in african green monkey COS7 cells; type: cell-based, COS-7; how it was run: as §1
T7 sequence (Q9BW60 whole entry): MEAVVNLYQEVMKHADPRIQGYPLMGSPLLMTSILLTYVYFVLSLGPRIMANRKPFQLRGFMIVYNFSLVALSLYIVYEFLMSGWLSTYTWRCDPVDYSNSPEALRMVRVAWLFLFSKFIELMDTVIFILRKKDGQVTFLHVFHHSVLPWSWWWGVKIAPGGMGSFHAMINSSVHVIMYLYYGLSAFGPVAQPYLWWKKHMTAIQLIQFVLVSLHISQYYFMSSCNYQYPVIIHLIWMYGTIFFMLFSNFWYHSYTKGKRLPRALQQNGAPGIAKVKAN

[10] = Plasma concentration in mouse at 1 mg/kg, po after 4 hrs; type: ADME, organism-based; design: dose 1 mg/kg, route oral; how it was run: as §2
Mus musculus = assay: Inhibition of ELOVL6 activity in po dosed C57BL/6J mouse liver assessed as […] administered 1 hr before [1-14C]palmitic acid measured after 2 hrs; type: functional, organism-based
[11] = Plasma concentration in mouse at 10 mg/kg, po after 2 hrs; type: ADME, organism-based; design: dose 10 mg/kg, route oral
[12] = Plasma concentration in mouse at 1 mg/kg, po after 2 hrs; type: ADME, organism-based; design: dose 1 mg/kg, route oral; how it was run: as §2
[13] = Plasma concentration in mouse at 1 mg/kg, po after 8 hrs; type: ADME, organism-based; design: dose 1 mg/kg, route oral; how it was run: as §2

SMILES	IC50 [1]	IC50 [2]	also measured
Cc1[nH]n(-c2ccc(C(C)C)cc2)c(=O)c1C1(C(F)(F)F)C(=O)N(c2ccccc2)C2=C1C(=O)CC(C)(C)C2 (stereo unspecified)	59 nM		
COc1ccc(-n2[nH]c(C)c(C3(C(F)(F)F)C(=O)N(c4ccccc4)C4=C3C(=O)CC(C)(C)C4)c2=O)cc1 (stereo unspecified)	503 nM		
Cc1[nH]n(-c2ccc(Cl)cc2)c(=O)c1C1(C(F)(F)F)C(=O)N(c2ccccc2)C2=C1C(=O)CC(C)(C)C2 (stereo unspecified)	221 nM		
Cc1[nH]n(-c2ccc(C#N)cc2)c(=O)c1C1(C(F)(F)F)C(=O)N(c2ccccc2)C2=C1C(=O)CC(C)(C)C2 (stereo unspecified)	1100 nM		
Cc1[nH]n(-c2ccccc2)c(=O)c1C1(C(F)(F)F)C(=O)N(c2ccccc2)C2=C1C(=O)CC(c1ccccc1)C2 (stereo unspecified)		6260 nM	
Cc1[nH]n(-c2ccccc2)c(=O)c1C1(C(F)(F)F)C(=O)N(c2ccccc2)C2=C1C(=O)CCC2 (stereo unspecified)		4500 nM	
Cc1[nH]n(-c2ccccc2)c(=O)c1C1(C(F)(F)F)C(=O)N(c2ccccc2)C2=C1C(=O)CC1(CCC1)C2 (stereo unspecified)		123 nM	
Cc1[nH]n(-c2ccc(OC(F)(F)F)cc2)c(=O)c1C1(C(F)(F)F)C(=O)N(c2ccccc2)C2=C1C(=O)CC(C)(C)C2 (stereo unspecified)	337 nM		concentration at 2 h [3]: 50 µM; IC50 [4]: > 10000 nM; IC50 [5]: > 10000 nM; IC50 [6]: 194 nM; concentration at 24 h [7]: 0.4 µM; IC50 [8]: 31 nM; IC50 [9]: > 10000 nM; concentration at 4 h [10]: 2.8 µM; Activity (Mus musculus): Dose-dependent effect; concentration at 2 h [11]: 30 µM; concentration at 2 h [12]: 3.4 µM; concentration at 8 h [13]: 1.4 µM
CC(C)c1[nH]n(-c2ccccc2)c(=O)c1C1(C(F)(F)F)C(=O)N(c2ccccc2)C2=C1C(=O)CC(C)(C)C2 (stereo unspecified)		> 10000 nM	
Cc1[nH]n(-c2ccccc2)c(=O)c1C1(C(F)(F)F)C(=O)N(c2ccccc2)C2=C1C(=O)CC(C)C2 (stereo unspecified)		704 nM	
Cc1[nH]n(C2CCCCC2)c(=O)c1C1(C(F)(F)F)C(=O)N(c2ccccc2)C2=C1C(=O)CC(C)(C)C2 (stereo unspecified)		> 10000 nM	
Cc1[nH]n(C)c(=O)c1C1(C(F)(F)F)C(=O)N(c2ccccc2)C2=C1C(=O)CC(C)(C)C2 (stereo unspecified)		2020 nM	
Cc1[nH]n(C(C)C)c(=O)c1C1(C(F)(F)F)C(=O)N(c2ccccc2)C2=C1C(=O)CC(C)(C)C2 (stereo unspecified)		> 10000 nM	
Cc1ccc(-n2[nH]c(C)c(C3(C(F)(F)F)C(=O)N(c4ccccc4)C4=C3C(=O)CC(C)(C)C4)c2=O)cc1 (stereo unspecified)	375 nM		
